The text below walks through data of ChEMBL document CHEMBL5661969, “Preclinical evaluation of a potent novel DNA-dependent protein kinase inhibitor NU7441” (Cancer Res, 2006).

Data set [1] in a line: Inhibition of DNA-PK in Chinese hamster DNA-PK proficient V3-YAC cells assessed as potentiation of etoposide-induced cytotoxicity by measuring etoposide LD90 at 0.5 umol/L measured after 16 hrs by crystal violet staining based assay. More on the design: species or system Cricetulus griseus. As to conditions: dose 0.5 µmol/L, condition cancer.
Data set [2] in a line: Inhibition of DNA-PK in Chinese hamster DNA-PK proficient V3-YAC cells assessed as potentiation of ionizing radiation-induced cytotoxicity by measuring fold change in radiation LD90 at 0.5 umol/L preincubated for 1 hr followed by gamma-irradiation and measured after 16 hrs by crystal violet staining based assay relative to radiation alone. More on the design: species or system Cricetulus griseus. As to conditions: dose 0.5 µmol/L; time 17 hrs; condition cancer. The method, boiled down: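 V3-YAC Chinese hamster ovary cells (human DNA-PKcs YAC, kept in 500 μg/mL G-418), RPMI 1640/10% FBS. Cells reseeded drug-free, colonies crystal violet stained after 10–14 days; LD90 ratio without/with inhibitor (DMR90).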

A short description of data set [3]: Cytotoxicity against Chinese hamster DNA-PK deficient V3 cells assessed as reduction in cell survival at 0.5 umol/L measured after 16 hrs in presence of etoposide by crystal violet staining based assay. The data set is classed as toxicity, Cricetulus griseus. The note with it: v3, 16 h, 0.5 µM, dose 0.5 µmol/L. An outline of the steps: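 Exponentially growing cells exposed 16 h to agent (0.5 or 1.0 μmol/L), with or without etoposide or doxorubicin, at 0.5% DMSO final; controls get DMSO alone. Cells are then trypsinized, reseeded at 100–100,000 per dish in drug-free medium and grown 10–14 days. Colonies stained with crystal violet and counted automatically.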

The next data set has as its system SW-620. The data set can be described thus: Cell cycle arrest in human SW620 cells assessed as reduction in S-phase cell population at 1 umol/L measured after 1 hr by propidium iodide staining based flow cytometry relative to control. Format: toxicity. More on the design: scale not given: the % may be the effect or the level left. The note with it: sw-620, 1 µM, dose 1 µmol/L. An outline of the steps:
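Asynchronous SW620 or LoVo cells, seeded 24 h earlier, given control or 1 μmol/L agent medium for 1 h before ionizing radiation, etoposide or doxorubicin, then incubated a further 16 h. Cells fixed in 70% ethanol, stained with propidium iodide (400 μg/mL) plus RNase (1 mg/mL), and analysed by 488 nm flow cytometry.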
For orientation: Flow cytometry measures light scatter and fluorescence of single cells or particles in a stream.

Data set [4] is described as follows: Elimination half life in BALB/c mouse at 5 mg/kg, iv by HPLC analysis. The data set is classed as ADME, organism-based. As to conditions: in vivo, read-out: beta t1/2. The method, boiled down:
(§1)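 Female BALB/c mice dosed 5 mg/kg i.v. in 10% DMSO/10% cyclodextrin in saline, or 10 mg/kg i.p. or orally at 1 mg/mL in 40% PEG400/saline. Plasma taken at 5, 10, 15, 30, 60, 90, 120, 180, 240 and 360 min, three mice per time. Acetonitrile precipitation, C18 HPLC with UV detection at 329 nm against a plasma standard curve. Parameters derived from mean concentrations.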

The nature of data set [5]: AUClast in BALB/c mouse at 10 mg/kg, ip by HPLC analysis. Format: ADME, organism-based. The note with it: in vivo. The method, boiled down: as §1
Data set [6] is described as follows: AUCinfinity in BALB/c mouse at 10 mg/kg, ip by HPLC analysis. The data set is classed as ADME, organism-based. As to conditions: in vivo. An outline of the steps: as §1
The nature of data set [7]: Bioavailability in BALB/c mouse at 10 mg/kg, ip by HPLC analysis. Format: ADME, organism-based. As to conditions: in vivo. An outline of the steps:
as §1

Data set [8] is described as follows: Ratio of drug level in tumor to plasma of human SW620 cell xenografted athymic nude CD1 mouse at 10 mg/kg, ip measured after 15 mins by HPLC analysis. The note with it: tumor and plasma. Format: ADME, organism-based. The method, boiled down:
(§2)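 Female CD-1 nu/nu mice bearing s.c. flank SW620 tumours (1×10^7 cells, ~650 mm³ at 10–14 days) given 10 mg/kg i.p. Tissues snap frozen, homogenised 1:3 in PBS. Acetonitrile precipitation, C18 HPLC with acetate pH 5/acetonitrile 75:25 mobile phase, UV 329 nm; tissue levels by method of addition. Tissue/plasma ratio, mean of three mice per time.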

Data set [9] in a line: Ratio of drug level in brain to plasma of human SW620 cell xenografted athymic nude CD1 mouse at 10 mg/kg, ip measured after 30 mins by HPLC analysis. The data set is classed as ADME, organism-based. As to conditions: brain and plasma, read-out: BPR. An outline of the steps:
as §2

Data set [10] in a line: Ratio of drug level in brain to plasma of human SW620 cell xenografted athymic nude CD1 mouse at 10 mg/kg, ip measured after 240 mins by HPLC analysis. The data set is classed as ADME, organism-based. As to conditions: brain and plasma, read-out: BPR. The method, boiled down: as §2
(In general: A xenograft is tissue or cells of one species grown in another, often human tumour cells in immunodeficient mice.)

Data set [11] in a line: Ratio of drug level in kidney to plasma of human SW620 cell xenografted athymic nude CD1 mouse at 10 mg/kg, ip measured after 30 mins by HPLC analysis. Format: ADME, organism-based. The note with it: kidney and plasma. The method, boiled down: as §2
The nature of data set [12]: Ratio of drug level in liver to plasma of human SW620 cell xenografted athymic nude CD1 mouse at 10 mg/kg, ip measured after 60 mins by HPLC analysis. Format: ADME, organism-based. The method, boiled down: as §2
Data set [13] in a line: Ratio of drug level in spleen to plasma of human SW620 cell xenografted athymic nude CD1 mouse at 10 mg/kg, ip measured after 30 mins by HPLC analysis. The data set is classed as ADME, organism-based. An outline of the steps: as §2
Data set [14] can be described thus: Ratio of drug level in spleen to plasma of human SW620 cell xenografted athymic nude CD1 mouse at 10 mg/kg, ip measured after 60 mins by HPLC analysis. The data set is classed as ADME, organism-based. An outline of the steps:
as §2

Data set [15] deals with DNA-dependent protein kinase catalytic subunit (Homo sapiens, UniProt P78527). The note with it: LoVo, dose 1.0 µmol/L, time 17.0 hrs.
Sequence of DNA-dependent protein kinase catalytic subunit (P78527 whole entry): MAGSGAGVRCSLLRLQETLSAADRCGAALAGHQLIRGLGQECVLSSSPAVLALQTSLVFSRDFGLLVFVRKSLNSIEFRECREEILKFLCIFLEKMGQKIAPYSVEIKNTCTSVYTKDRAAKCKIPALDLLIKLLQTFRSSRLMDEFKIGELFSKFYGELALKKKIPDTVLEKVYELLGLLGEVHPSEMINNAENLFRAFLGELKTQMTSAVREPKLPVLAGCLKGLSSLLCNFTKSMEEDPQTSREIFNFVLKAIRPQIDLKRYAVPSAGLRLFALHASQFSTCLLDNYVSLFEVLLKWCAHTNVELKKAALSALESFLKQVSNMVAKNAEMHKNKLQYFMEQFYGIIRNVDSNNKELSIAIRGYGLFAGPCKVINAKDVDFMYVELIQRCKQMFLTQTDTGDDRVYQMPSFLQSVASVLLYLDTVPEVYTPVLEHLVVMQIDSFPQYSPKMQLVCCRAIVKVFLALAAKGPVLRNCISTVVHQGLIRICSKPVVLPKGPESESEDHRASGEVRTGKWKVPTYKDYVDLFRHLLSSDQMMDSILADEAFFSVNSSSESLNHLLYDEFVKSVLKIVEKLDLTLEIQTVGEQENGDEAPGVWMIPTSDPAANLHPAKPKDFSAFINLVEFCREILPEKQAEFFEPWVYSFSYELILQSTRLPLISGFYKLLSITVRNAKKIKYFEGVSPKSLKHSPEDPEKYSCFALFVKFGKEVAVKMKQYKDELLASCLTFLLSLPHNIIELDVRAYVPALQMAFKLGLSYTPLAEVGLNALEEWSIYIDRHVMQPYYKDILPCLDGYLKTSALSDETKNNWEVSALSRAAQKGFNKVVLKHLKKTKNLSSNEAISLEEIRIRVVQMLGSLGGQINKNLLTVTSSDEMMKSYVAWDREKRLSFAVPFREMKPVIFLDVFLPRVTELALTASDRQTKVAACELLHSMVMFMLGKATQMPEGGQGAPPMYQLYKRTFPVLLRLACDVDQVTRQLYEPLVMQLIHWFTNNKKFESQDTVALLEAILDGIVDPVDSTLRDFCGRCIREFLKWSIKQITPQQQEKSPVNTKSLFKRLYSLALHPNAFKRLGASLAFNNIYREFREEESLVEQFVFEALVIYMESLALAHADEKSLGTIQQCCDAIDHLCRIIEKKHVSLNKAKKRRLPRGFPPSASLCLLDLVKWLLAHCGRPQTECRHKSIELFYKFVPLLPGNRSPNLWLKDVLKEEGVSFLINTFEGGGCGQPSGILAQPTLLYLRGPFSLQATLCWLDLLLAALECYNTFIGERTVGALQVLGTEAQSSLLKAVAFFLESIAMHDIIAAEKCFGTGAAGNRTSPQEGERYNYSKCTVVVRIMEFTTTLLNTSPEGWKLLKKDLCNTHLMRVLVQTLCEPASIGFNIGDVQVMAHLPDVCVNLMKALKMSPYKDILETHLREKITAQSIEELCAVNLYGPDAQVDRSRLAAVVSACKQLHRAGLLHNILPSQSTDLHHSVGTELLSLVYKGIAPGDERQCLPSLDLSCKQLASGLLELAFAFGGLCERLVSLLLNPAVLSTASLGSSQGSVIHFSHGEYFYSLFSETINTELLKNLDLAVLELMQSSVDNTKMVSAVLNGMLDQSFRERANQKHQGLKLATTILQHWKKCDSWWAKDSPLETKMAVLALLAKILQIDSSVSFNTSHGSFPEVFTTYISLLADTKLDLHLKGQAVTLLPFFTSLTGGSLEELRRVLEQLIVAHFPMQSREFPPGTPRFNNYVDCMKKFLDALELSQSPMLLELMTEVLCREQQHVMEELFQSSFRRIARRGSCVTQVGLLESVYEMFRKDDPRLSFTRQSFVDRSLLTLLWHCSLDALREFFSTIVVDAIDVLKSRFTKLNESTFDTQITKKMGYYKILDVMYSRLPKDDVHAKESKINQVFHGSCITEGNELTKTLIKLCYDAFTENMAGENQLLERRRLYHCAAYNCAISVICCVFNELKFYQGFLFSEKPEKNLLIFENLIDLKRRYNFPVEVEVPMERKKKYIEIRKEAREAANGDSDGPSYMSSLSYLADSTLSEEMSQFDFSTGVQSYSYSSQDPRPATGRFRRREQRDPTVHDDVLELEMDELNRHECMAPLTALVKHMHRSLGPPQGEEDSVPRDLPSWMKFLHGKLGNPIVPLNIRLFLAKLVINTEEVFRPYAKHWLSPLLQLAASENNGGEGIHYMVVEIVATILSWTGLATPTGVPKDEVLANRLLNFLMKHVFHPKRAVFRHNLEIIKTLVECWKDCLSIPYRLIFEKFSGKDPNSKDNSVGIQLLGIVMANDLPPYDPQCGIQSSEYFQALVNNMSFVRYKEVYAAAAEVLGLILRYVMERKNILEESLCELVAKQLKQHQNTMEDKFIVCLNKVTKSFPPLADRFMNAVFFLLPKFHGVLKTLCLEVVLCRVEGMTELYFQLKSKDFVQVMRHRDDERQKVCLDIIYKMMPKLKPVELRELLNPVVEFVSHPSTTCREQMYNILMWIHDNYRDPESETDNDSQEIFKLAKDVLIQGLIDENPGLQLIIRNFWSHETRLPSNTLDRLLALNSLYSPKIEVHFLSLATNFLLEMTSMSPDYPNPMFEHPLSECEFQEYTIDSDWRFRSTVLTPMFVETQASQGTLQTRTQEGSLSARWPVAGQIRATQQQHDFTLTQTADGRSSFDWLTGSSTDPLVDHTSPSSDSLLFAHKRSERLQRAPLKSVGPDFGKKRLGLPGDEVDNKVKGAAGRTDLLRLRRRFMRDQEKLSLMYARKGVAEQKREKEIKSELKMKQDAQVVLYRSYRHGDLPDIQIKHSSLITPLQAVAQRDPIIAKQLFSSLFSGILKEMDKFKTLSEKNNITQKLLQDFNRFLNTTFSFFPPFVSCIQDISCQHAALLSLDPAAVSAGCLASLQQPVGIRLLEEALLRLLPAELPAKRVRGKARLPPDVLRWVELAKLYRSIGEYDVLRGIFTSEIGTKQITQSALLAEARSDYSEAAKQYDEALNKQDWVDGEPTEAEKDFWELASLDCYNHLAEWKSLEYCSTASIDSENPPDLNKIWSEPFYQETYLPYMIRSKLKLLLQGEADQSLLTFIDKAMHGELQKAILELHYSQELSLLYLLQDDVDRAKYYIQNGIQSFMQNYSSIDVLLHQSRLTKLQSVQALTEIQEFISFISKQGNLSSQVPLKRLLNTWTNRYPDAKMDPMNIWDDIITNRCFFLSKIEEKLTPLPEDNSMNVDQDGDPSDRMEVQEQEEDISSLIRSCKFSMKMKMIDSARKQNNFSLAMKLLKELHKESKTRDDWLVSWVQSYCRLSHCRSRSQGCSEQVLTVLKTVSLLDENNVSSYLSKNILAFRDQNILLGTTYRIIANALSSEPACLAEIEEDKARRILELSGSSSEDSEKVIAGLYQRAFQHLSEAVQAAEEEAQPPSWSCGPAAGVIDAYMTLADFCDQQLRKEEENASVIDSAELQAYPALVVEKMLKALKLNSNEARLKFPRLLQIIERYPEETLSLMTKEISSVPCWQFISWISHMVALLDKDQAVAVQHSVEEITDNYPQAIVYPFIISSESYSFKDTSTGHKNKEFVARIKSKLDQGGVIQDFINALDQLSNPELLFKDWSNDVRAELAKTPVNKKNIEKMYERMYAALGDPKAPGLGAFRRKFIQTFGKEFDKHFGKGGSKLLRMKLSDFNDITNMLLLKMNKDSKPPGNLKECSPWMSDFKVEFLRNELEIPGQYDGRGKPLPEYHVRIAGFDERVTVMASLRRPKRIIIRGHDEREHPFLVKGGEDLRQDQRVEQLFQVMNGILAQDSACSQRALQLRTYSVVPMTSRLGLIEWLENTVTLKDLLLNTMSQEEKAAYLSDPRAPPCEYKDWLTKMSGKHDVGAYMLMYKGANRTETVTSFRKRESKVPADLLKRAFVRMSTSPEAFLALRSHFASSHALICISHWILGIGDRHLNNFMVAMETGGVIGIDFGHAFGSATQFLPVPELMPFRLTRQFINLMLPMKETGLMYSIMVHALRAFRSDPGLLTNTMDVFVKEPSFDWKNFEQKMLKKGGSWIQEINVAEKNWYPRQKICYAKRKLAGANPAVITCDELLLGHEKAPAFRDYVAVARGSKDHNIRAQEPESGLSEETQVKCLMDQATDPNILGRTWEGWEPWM

The AUC(0-t) is the area under the concentration-time curve up to a stated or last time point. A word on the AUC(0-inf): it is total exposure, with the tail of the curve extrapolated. As a reminder, the bioavailability is dose-corrected exposure relative to a reference, in per cent.

Consider `O=c1cc(N2CCOCC2)oc2c(-c3cccc4c3sc3ccccc34)cccc12`, for which the figures for the LD90 in data set [1] and in data set [15] were 0.8 µmol/L and 1 Gy, respectively. The “fold change (FC)” value in data set [2] came out at 1.6. In addition, the Activity entry in [3] is recorded as “Toxic”; with SW-620, 24%. The half-life in data set [4] is 46 min. Further, the AUC(0-t) in data set [5] was 2500 ng·h/mL. For the same molecule, in data set [6], the AUC(0-inf) is 2530 ng·h/mL. Further, the bioavailability in [7] was determined as 100%. Further, the Kp at 0.25 h in data set [8] worked out at 0.38. Further, the values for the Kp at 0.5 h in [9], in [11] and in [13] were 2.2, 3.4 and 3.2, respectively. The Kp at 4 h in data set [10] amounted to 6.2. For the same molecule, the Kp at 1 h in data set [12] was 5.4; in [14] it was 3.2.
